Test results published in ChEMBL document CHEMBL3792315, “Potent, Selective, and CNS-Penetrant Tetrasubstituted Cyclopropane Class IIa Histone Deacetylase (HDAC) Inhibitors” (ACS Med Chem Lett, 2016).

What was measured:
[1] = tested on: Plasma; experiment: Dose normalized AUC in C57Bl/6 mouse plasma at 10 mg/kg, po; type: ADME, organism-based; settings: in vivo
How it was run: (§1)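 A single 10 mg/kg oral gavage dose was given to fed male C57Bl/6 mice. Concentrations were measured in plasma, brain and muscle to derive Cmax, Tmax and AUC, with Cmax and AUC normalised to dose.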

[2] = tested on: Plasma; experiment: Dose normalized Cmax in C57Bl/6 mouse plasma at 10 mg/kg, po; type: ADME, organism-based; settings: in vivo; how it was run: as §1
[3] = Oral bioavailability in C57Bl/6 mouse plasma at 10 mg/kg; type: ADME, organism-based
[4] = tested on: Brain; experiment: Dose normalized Cmax in C57Bl/6 mouse brain at 10 mg/kg, po; type: ADME, organism-based; settings: in vivo; how it was run: as §1
[5] = Volume of distribution at steady state in C57Bl/6 mouse plasma at 5 mg/kg, iv; type: ADME, organism-based; settings: read-out: Vdss
How it was run: (§2)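 Fed male C57Bl/6 mice were dosed intravenously, and plasma was sampled to derive half-life, plasma clearance and steady-state volume of distribution. The iv dose differed per compound (5, 1 or 2.5 mg/kg).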

[6] = tested on: Brain; experiment: Dose normalized AUC in C57Bl/6 mouse brain at 10 mg/kg, po; type: ADME, organism-based; settings: in vivo; how it was run: as §1
[7] = tested on: Muscle tissue; experiment: Dose normalized Cmax in C57Bl/6 mouse muscle at 10 mg/kg, po; type: ADME, organism-based; settings: in vivo; how it was run: as §1
[8] = Tmax in C57Bl/6 mouse muscle at 10 mg/kg, po; type: ADME, organism-based, Muscle tissue; how it was run: as §1
[9] = Tmax in C57Bl/6 mouse plasma at 10 mg/kg, po; type: ADME, organism-based; how it was run: as §1
[10] = Tmax in C57Bl/6 mouse brain at 10 mg/kg, po; type: ADME, organism-based; how it was run: as §1
[11] = tested on: Muscle tissue; experiment: Dose normalized AUC in C57Bl/6 mouse muscle at 10 mg/kg, po; type: ADME, organism-based; settings: in vivo; how it was run: as §1
[12] = Apparent permeability across apical to basolateral side in MDCK cells expressing MDR1; type: ADME, cell-based, Canis lupus familiaris; settings: dog
[13] = Volume of distribution at steady state in C57Bl/6 mouse plasma at 1 mg/kg, iv; type: ADME, organism-based; settings: read-out: Vdss; how it was run: as §2
[14] = Volume of distribution at steady state in C57Bl/6 mouse plasma at 2.5 mg/kg, iv; type: ADME, organism-based; settings: read-out: Vdss; how it was run: as §2

Structure (SMILES): O=C(NO)[C@@H]1[C@H](c2ccccc2)[C@H]1c1ccc(-c2ncc(F)cn2)cc1
- AUC/dose [1]: 110 nM·kg·h/mg
- Cmax/dose [2]: 97 nM·kg/mg
- bioavailability [3]: 100%
- Cmax/dose [4]: 570 nM·kg/mg
- Vd [5]: 4.1 L/kg
- AUC/dose [6]: 830 nM·kg·h/mg
- Cmax/dose [7]: 320 nM·kg/mg
- Tmax [8]: 30 min
- Tmax [9]: 30 min
- Tmax [10]: 30 min
- AUC/dose [11]: 330 nM·kg·h/mg

Structure (SMILES): Cc1cnc(-c2ccc([C@@H]3[C@@H](c4ccccc4)[C@@]3(F)C(=O)NO)cc2)nc1
- Papp A→B [12]: 369 nm/s

Structure (SMILES): Cc1cnc(-c2ccc([C@H]3[C@H](C(=O)NO)[C@@H]3c3ccccc3)cc2)nc1
- Papp A→B [12]: 375 nm/s

Structure (SMILES): O=C(NO)[C@]1(F)[C@H](c2ccccc2)[C@H]1c1ccc(-c2ncc(F)cn2)cc1
- AUC/dose [1]: 480 nM·kg·h/mg
- Papp A→B [12]: 418 nm/s
- Cmax/dose [2]: 180 nM·kg/mg
- bioavailability [3]: 79%
- Cmax/dose [4]: 780 nM·kg/mg
- AUC/dose [6]: 1900 nM·kg·h/mg
- Cmax/dose [7]: 290 nM·kg/mg
- Tmax [8]: 30 min
- Tmax [9]: 15 min
- Tmax [10]: 30 min
- Vd [13]: 5.1 L/kg
- AUC/dose [11]: 640 nM·kg·h/mg

Structure (SMILES): O=C(NO)[C@]1(F)[C@H](c2ccccc2)[C@H]1c1ccc(-c2cnco2)cc1
- Papp A→B [12]: 487 nm/s

Structure (SMILES): Cc1cnc(-c2ccc([C@@H]3[C@@H](c4ccccc4)[C@@]3(C)C(=O)NO)cc2)nc1
- Papp A→B [12]: 391 nm/s

Structure (SMILES): O=C(NO)[C@@H]1[C@H](c2ccccc2)[C@H]1c1ccc(-c2ncc(OC(F)F)cn2)cc1
- Papp A→B [12]: 129 nm/s

Structure (SMILES): O=C(NO)[C@]1(F)[C@H](c2ccccc2)[C@H]1c1ccc(-c2nccc(C(F)(F)F)n2)cc1
- Papp A→B [12]: 70 nm/s

Structure (SMILES): O=C(NO)[C@]1(F)[C@H](c2ccccc2)[C@H]1c1ccc(-c2ncc(Cl)cn2)cc1
- Papp A→B [12]: < 10 nm/s

Structure (SMILES): O=C(NO)[C@@H]1[C@H](c2ccccc2)[C@H]1c1ccc(-c2nccc(C(F)(F)F)n2)cc1
- Papp A→B [12]: 114 nm/s

Structure (SMILES): O=C(NO)[C@]1(F)[C@H](c2ccccc2)[C@H]1c1ccc(-c2ncc(OC(F)F)cn2)cc1
- AUC/dose [1]: 660 nM·kg·h/mg
- Papp A→B [12]: 192 nm/s
- Cmax/dose [2]: 150 nM·kg/mg
- bioavailability [3]: 100%
- Cmax/dose [4]: 120 nM·kg/mg
- AUC/dose [6]: 580 nM·kg·h/mg
- Cmax/dose [7]: 56 nM·kg/mg
- Tmax [8]: 30 min
- Tmax [9]: 15 min
- Tmax [10]: 60 min
- Vd [14]: 10 L/kg
- AUC/dose [11]: 300 nM·kg·h/mg

Structure (SMILES): O=C(NO)[C@@H]1[C@H](c2ccccc2)[C@H]1c1ccc(-c2ncc(Cl)cn2)cc1
- Papp A→B [12]: 380 nm/s
